Experimental data taken from ChEMBL document CHEMBL3525903 (Drug Metab Dispos, 2013).
Blank lines part the entries; values can stand above or below the compound they belong to.

Experiments:
[1] = target: ATP-binding cassette sub-family C member 2 (Homo sapiens, UniProt Q92887); assay: Inhibition of human MRP2 expressed in MDCK2 cells assessed as reduction of [3H]E217betaG substrate transport at 25 uM by liquid scintillation counting; format: ADME, cell-based; conditions: mdck-ii
Procedure, shortened: (§1)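 Membrane vesicles made from MDCKII cells expressing BCRP or MRP2, and from parental cells (1 μg/μL protein). Run in Tris-sucrose buffer, pH 7.4, with 10 mM MgCl2, creatine phosphokinase and ATP, or AMP as control. Substrates: 0.035 μM [3H]E-sul for BCRP, 2 min; 0.033 μM [3H]E217βG for MRP2, 5 min; both at 37 °C. Stopped ice-cold, filtered, and counted by scintillation.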

[2] = target: T1, Broad substrate specificity ATP-binding cassette transporter ABCG2 (Homo sapiens, UniProt Q9UNQ0); assay: Inhibition of human BCRP expressed in MDCK2 cells assessed as reduction of [3H]E-sul substrate transport at 50 uM by liquid scintillation counting; format: ADME, cell-based; conditions: mdck-ii; procedure, shortened: as §1
T1 sequence (Q9UNQ0 whole entry): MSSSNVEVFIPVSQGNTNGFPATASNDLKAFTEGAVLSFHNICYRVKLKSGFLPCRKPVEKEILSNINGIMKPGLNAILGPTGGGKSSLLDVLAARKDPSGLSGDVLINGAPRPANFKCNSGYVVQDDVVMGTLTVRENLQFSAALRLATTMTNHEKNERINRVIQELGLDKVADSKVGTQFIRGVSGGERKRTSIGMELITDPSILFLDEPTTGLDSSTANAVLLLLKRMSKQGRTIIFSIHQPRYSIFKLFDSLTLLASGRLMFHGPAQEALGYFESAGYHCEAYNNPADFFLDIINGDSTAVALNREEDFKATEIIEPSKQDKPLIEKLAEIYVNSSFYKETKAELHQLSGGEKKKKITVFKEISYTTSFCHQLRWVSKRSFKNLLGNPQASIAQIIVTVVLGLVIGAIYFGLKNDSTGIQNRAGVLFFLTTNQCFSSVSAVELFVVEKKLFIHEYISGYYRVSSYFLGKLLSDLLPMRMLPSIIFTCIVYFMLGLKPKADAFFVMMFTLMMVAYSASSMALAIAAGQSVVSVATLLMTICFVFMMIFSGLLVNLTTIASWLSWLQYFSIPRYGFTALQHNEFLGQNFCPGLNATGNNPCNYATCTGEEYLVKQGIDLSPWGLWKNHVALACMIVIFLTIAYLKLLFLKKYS

[3] = target: T2, Organic anion transporter 3 (Homo sapiens, UniProt Q8TCC7); assay: Inhibition of OAT3 (unknown origin) expressed in HEK293 cells assessed as reduction of [3H]E-sul substrate uptake at 100 uM by liquid scintillation counting; format: ADME, cell-based; conditions: hek293, 100 µM
T2 sequence (Q8TCC7 whole entry): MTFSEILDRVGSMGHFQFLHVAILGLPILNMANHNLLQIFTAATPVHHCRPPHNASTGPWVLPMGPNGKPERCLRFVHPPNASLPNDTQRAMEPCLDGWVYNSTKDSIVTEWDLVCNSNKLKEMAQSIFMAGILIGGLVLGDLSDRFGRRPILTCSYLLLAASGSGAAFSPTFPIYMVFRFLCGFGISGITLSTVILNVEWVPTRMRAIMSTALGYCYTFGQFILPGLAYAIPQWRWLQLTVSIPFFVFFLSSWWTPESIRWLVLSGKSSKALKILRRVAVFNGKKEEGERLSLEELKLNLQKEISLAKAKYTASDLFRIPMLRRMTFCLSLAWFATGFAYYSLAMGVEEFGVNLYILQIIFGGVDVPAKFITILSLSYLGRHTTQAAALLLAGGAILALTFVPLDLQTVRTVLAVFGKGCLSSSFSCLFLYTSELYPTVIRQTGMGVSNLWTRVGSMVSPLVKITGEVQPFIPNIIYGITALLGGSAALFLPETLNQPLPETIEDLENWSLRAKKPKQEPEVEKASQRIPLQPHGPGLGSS
Procedure, shortened: (§2)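 HEK293 cells transiently transfected with OAT, OATP or OCT plasmid (FuGENE6; 24 h, then 24 h more with sodium butyrate), or stable OCTN1/OCTN2 lines; vector-transfected cells as control. Washed, preincubated 15–60 min at 37 °C in modified Krebs-Henseleit/25 mM HEPES buffer. Uptake of radiolabelled substrate, 100 µM inhibitor. Cells lysed in NaOH and counted by scintillation; counts normalised to medium radioactivity and Lowry protein; vector uptake subtracted.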

[4] = target: T3, Solute carrier family 22 member 11 (Homo sapiens, UniProt Q9NSA0); assay: Inhibition of OAT4 (unknown origin) expressed in HEK293 cells assessed as reduction of [3H]E-sul substrate uptake at 500 uM by liquid scintillation counting; format: ADME, cell-based; conditions: hek293, 500 µM
T3 sequence (Q9NSA0 whole entry): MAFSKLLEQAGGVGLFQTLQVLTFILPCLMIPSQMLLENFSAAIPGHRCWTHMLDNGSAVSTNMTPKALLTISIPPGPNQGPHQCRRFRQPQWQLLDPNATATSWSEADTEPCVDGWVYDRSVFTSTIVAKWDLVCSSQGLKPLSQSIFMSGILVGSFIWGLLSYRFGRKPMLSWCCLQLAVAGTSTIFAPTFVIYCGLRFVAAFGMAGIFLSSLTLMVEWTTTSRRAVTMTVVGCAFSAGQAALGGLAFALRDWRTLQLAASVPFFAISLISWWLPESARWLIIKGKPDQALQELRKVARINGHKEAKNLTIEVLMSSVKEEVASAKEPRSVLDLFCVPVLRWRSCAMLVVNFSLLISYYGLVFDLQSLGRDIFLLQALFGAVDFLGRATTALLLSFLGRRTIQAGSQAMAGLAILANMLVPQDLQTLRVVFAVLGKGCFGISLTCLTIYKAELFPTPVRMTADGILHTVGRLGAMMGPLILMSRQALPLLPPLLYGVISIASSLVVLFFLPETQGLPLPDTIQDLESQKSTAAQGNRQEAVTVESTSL
Procedure, shortened: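 HEK293 cells transfected with OAT4, incubated with 0.1 μM [3H]E-sul and probenecid 500 µM as the inhibitor. Uptake counted by scintillation, normalised to protein, with vector uptake subtracted.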

OCTN2 = target: T4, OCTN2 (Homo sapiens, UniProt O76082); assay: Inhibition of OCTN2 (unknown origin) expressed in HEK293 cells assessed as reduction of [3H]carnitine substrate uptake at 1500 uM by liquid scintillation counting; format: cell-based; conditions: HEK293 cells expressing OCTN2, probe [3H]carnitine
T4 sequence (O76082 whole entry): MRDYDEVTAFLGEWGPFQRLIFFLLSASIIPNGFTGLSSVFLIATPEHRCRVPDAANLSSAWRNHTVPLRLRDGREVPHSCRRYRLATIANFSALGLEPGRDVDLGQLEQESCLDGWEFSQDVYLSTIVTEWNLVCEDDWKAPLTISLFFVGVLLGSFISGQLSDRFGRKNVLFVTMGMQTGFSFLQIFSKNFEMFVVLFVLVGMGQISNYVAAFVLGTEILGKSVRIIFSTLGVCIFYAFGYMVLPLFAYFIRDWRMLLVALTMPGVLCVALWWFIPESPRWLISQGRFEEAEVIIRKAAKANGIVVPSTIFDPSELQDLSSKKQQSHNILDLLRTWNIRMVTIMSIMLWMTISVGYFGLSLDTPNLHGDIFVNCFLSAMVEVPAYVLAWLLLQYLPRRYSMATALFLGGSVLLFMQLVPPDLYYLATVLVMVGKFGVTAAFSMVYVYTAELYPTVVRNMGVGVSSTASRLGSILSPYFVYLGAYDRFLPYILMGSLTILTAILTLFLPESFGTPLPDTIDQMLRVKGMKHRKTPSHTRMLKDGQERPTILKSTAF
Procedure, shortened: (§3)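 HEK293 cells stably expressing OCTN1 or OCTN2, cultured two days before the assay. Quinidine 1500 µM tested against [3H]ergothioneine (1 μM, OCTN1) or [3H]carnitine (0.1 μM, OCTN2). Vector-cell uptake subtracted.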

OCTN1 (SLC22A4) = target: T5, OCTN1 (SLC22A4) (Homo sapiens, UniProt Q9H015); assay: Inhibition of OCTN1 (unknown origin) expressed in HEK293 cells assessed as reduction of [3H]ergothioneine substrate uptake at 1500 uM by liquid scintillation counting; format: cell-based; conditions: HEK293 cells expressing OCTN1, probe [3H]ergothioneine; procedure, shortened: as §3
T5 sequence (Q9H015 whole entry): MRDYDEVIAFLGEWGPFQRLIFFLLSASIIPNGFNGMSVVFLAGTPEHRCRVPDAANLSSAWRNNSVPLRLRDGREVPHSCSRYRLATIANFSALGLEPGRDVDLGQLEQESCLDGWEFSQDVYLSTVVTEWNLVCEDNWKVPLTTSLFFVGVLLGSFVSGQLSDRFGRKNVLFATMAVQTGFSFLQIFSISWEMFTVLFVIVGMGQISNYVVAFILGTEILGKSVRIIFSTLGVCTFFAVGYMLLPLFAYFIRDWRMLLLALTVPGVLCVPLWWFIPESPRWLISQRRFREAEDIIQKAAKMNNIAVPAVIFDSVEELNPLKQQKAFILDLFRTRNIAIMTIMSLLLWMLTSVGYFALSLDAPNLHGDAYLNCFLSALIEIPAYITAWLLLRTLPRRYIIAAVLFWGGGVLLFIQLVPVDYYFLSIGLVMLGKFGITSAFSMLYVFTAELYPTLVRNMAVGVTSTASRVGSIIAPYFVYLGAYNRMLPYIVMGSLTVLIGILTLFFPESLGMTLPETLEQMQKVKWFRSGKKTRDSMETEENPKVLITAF

[5] = target: T6, Solute carrier organic anion transporter family member 1B3 (Homo sapiens, UniProt Q9NPD5); assay: Inhibition of OATP1B3 (unknown origin) expressed in HEK293 cells assessed as reduction of [3H]CCK8 substrate uptake at 100 uM by liquid scintillation counting; format: ADME, cell-based; conditions: hek293, 100 µM; procedure, shortened: as §2
T6 sequence (Q9NPD5 whole entry): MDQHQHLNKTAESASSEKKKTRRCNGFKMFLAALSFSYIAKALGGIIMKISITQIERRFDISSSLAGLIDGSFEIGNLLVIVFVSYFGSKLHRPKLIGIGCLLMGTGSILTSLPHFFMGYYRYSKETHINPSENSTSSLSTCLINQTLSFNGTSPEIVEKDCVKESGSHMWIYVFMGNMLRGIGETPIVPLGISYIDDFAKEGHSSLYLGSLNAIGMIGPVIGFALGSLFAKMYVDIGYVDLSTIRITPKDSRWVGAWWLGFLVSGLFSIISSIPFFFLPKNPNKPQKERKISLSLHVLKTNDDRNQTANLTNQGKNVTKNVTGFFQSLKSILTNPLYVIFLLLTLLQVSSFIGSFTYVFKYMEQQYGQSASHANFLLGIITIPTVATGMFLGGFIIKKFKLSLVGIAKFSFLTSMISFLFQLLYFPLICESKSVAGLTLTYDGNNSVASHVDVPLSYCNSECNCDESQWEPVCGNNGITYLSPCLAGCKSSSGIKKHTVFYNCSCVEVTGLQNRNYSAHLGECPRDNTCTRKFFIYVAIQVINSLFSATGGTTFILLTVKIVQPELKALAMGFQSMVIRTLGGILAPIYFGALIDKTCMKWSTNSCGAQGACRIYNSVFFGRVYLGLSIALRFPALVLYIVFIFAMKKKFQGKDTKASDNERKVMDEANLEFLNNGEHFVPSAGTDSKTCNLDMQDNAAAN

[6] = target: T7, Solute carrier organic anion transporter family member 1B1 (Homo sapiens, UniProt Q9Y6L6); assay: Inhibition of OATP1B1 (unknown origin) expressed in HEK293 cells assessed as reduction of [3H]E217betaG substrate uptake at 100 uM by liquid scintillation counting; format: ADME, cell-based; conditions: hek293, 100 µM; procedure, shortened: as §2
T7 sequence (Q9Y6L6 whole entry): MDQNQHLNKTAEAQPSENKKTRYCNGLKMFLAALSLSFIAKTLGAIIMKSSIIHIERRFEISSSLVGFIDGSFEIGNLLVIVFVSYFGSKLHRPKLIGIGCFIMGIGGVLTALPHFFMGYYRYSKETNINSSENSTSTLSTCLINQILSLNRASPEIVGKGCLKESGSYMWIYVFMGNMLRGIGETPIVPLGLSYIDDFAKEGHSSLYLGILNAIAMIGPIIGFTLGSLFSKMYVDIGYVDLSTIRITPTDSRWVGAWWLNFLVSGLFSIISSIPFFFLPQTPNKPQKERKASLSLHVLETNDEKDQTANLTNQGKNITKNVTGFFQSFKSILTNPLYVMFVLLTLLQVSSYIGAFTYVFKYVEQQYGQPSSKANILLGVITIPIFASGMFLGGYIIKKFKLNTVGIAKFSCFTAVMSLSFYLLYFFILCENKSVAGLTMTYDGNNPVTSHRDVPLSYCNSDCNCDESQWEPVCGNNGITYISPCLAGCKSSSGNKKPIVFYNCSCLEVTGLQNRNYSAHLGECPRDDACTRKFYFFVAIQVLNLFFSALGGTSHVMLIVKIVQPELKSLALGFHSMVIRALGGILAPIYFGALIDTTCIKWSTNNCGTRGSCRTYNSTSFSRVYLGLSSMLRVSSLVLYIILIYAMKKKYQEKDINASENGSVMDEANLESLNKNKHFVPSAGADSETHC

ATP-binding cassette sub-family C member 2, sequence (Q92887 whole entry): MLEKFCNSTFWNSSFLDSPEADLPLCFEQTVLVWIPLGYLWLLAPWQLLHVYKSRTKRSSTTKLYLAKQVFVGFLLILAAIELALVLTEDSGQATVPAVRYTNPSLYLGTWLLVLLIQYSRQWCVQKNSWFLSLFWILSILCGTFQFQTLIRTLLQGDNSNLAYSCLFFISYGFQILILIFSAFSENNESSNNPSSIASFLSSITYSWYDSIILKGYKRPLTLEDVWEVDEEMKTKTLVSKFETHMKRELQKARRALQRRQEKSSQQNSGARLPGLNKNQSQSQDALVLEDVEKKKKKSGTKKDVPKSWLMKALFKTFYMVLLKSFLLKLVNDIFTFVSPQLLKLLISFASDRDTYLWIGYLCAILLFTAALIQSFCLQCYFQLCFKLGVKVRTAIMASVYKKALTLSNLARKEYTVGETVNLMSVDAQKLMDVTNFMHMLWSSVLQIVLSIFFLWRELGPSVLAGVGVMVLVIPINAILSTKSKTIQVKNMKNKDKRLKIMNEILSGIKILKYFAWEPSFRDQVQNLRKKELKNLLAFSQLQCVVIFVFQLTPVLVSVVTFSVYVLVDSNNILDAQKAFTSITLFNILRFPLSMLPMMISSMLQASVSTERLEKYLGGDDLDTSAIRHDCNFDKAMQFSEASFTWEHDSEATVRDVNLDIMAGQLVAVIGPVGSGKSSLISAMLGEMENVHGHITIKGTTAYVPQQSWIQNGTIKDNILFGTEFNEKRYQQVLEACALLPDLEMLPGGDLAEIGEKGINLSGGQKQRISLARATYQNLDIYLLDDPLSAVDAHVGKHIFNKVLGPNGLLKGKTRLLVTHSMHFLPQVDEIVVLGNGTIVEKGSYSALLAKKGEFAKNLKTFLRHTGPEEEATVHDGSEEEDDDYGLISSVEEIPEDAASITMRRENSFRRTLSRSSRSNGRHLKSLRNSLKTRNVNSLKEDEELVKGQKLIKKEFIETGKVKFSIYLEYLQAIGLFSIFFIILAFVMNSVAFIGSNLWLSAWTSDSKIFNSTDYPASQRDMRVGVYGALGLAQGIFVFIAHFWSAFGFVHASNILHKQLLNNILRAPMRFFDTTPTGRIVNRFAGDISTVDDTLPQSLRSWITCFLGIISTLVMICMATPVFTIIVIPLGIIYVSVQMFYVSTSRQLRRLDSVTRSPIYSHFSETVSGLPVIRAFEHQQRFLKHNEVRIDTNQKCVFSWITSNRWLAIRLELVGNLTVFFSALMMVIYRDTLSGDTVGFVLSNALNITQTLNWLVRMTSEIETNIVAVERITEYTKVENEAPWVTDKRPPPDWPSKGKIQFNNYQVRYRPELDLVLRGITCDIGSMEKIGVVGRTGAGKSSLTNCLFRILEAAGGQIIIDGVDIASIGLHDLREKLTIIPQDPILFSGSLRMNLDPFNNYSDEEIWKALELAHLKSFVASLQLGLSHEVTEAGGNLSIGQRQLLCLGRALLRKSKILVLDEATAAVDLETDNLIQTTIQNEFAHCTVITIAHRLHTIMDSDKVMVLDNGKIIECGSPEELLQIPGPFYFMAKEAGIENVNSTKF

Structure (SMILES): COc1cc2nc(N3CCN(C(=O)c4ccco4)CC3)nc(N)c2cc1OC [PRAZOSIN]
inhibition (INH) [2]: Active

Structure (SMILES): C=C[C@H]1C[N@@]2CC[C@H]1C[C@@H]2[C@@H](O)c1ccnc2ccc(OC)cc12 [QUINIDINE]
inhibition at 1500 µM (OCTN2): 89.9% | inhibition at 1500 µM (OCTN1 (SLC22A4)): 83.9%

Structure (SMILES): CO[C@H]1/C=C/O[C@@]2(C)Oc3c(C)c(O)c4c(O)c(c(/C=N/N5CCN(C)CC5)c(O)c4c3C2=O)NC(=O)/C(C)=C\C=C\[C@H](C)[C@H](O)[C@@H](C)[C@@H](O)[C@@H](C)[C@H](OC(C)=O)[C@@H]1C [RIFAMPIN]
inhibition (INH) [5]: 97.4% | inhibition (INH) [6]: 98.4%

Results, then the compound that gave them:

inhibition (INH) [1]: Active
Structure (SMILES): CN(C)C(=O)CCSC(SCCC(=O)O)c1cccc(/C=C/c2ccc3ccc(Cl)cc3n2)c1 (stereo not drawn) [MK-571]

inhibition (INH) [3]: 88.5% | inhibition (INH) [4]: 81.4%
Structure (SMILES): CCCN(CCC)S(=O)(=O)c1ccc(C(=O)O)cc1 [PROBENECID]
